Activity calls are given as the source filed them. The rule behind the calls is not given here.
Tests used:
[1] = target: Focal adhesion kinase 1 (Homo sapiens, UniProt Q05397); assay: Inhibition of FAK (unknown origin) using ULight-poly GT as substrate after 1.6 hrs by TR-FRET assay
[2] = tested on: U-87MG ATCC; assay: Antimigratory activity in human U87MG cells after 30 mins by boyden chamber assay; type: functional, cell-based
[3] = tested on: MDA-MB-231; assay: Antiproliferative activity against human MDA-MB-231 cells after 48 hrs by WST-1 assay; type: functional, cell-based; conditions: MDA-MB-231, 48 h
How it was run: (§1)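 Exponentially growing cells in DMEM/10% FBS seeded at 5 × 10^3 per well, left overnight, then exposed 48 h to compounds diluted from DMSO; WST-1 added for 2 h, absorbance at 450 nm (reference 620 nm); viability as ratio to DMSO controls; three independent experiments, triplicate points; IC50 by nonlinear regression (log inhibitor vs normalized response, variable slope).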

[4] = Antiproliferative activity against human PC3 cells after 48 hrs by WST-1 assay; type: functional, cell-based; conditions: PC-3, 48 h; how it was run: as §1
[5] = tested on: MDA-MB-231; assay: Inhibition of colony formation in human MDA-MB-231 cells after 2 weeks by crystal violet staining-based assay; type: functional, cell-based; conditions: for IC50: MDA-MB-231, 336 h
How it was run: (§2)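 Seeding: 250 cells per well for HCT-116, 300 for U87MG, MDA-MB-231 and PC-3; incubated overnight, then exposed to a range of concentrations for 2 weeks. Fixed in 4% paraformaldehyde 30 min at room temperature, stained with 0.1% crystal violet. Colonies over 50 cells counted; colony formation rate calculated; IC50 by nonlinear regression.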

[6] = tested on: U-87MG ATCC; assay: Antimigratory activity in human U87MG cells at 2 uM […] by transwell membrane assay; type: functional, cell-based
[7] = tested on: U-87 MG; assay: Reduction of cell adherence in human U87MG cells after 30 mins by toluidine blue staining-based […]; type: functional; conditions: U-87MG ATCC
How it was run: (§3)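 U87-MG cells grown in 10% serum, trypsinised, diluted to 100 000 cells/mL in 10% serum medium, then treated 30 min with compound or DMSO. 20 000 cells per well allowed to attach 1 h. Fixed in 4% paraformaldehyde 30 min, stained with 0.1% toluidine blue in 4% PFA 30 min, washed, OD read at 620 nm for attached cells.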

[8] = Antiproliferative activity against human HCT116 cells after 48 hrs by WST-1 assay; type: functional, cell-based; conditions: HCT-116, 48 h; how it was run: as §1
[9] = (§4) Inhibition of colony formation in human U87MG cells after 2 weeks by crystal violet staining-based assay; type: functional, cell-based, U-87MG ATCC; conditions: U-87 MG, 336 h; how it was run: as §2
[10] = tested on: U-87MG ATCC; assay: as §4; type: functional, cell-based; how it was run: as §2
[11] = (§5) Inhibition of colony formation in human PC3 cells after 2 weeks by crystal violet staining-based assay; type: functional, cell-based; conditions: PC-3, 336 h; how it was run: as §2
[12] = tested on: PC-3; assay: as §5; type: functional, cell-based; how it was run: as §2
[13] = (§6) Inhibition of colony formation in human HCT116 cells after 2 weeks by crystal violet staining-based assay; type: functional, cell-based; conditions: HCT-116, 336 h; how it was run: as §2
[14] = tested on: HCT-116; assay: as §6; type: functional, cell-based; how it was run: as §2
[15] = Antiproliferative activity against human U87MG cells after 48 hrs by WST-1 assay; type: functional, cell-based, U-87MG ATCC; conditions: U-87 MG; how it was run: as §1
[16] = tested on: U-87 MG; assay: Induction of apoptosis in human U87MG cells assessed as early apoptotic cells at 0.3 uM after 24 hrs by Annexin V-PE/7-AAD staining-based FACS analysis (reference value: 0.691%); type: functional, U-87MG ATCC
[17] = Cell cycle arrest in human HCT116 cells assessed as accumulation at G0/G1 phase at 0.4 uM after 24 hrs by propidium iodide staining-based flow cytometry (reference value: 63.8%); type: functional; conditions: HCT-116
How it was run: (§7)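 Cells plated at 10^5 per well, left overnight, then exposed 24 h to compound or vehicle; stained 15 min at 37 °C with propidium iodide/Triton buffer; DNA content by flow cytometry, phase distribution fitted by Dean–Jett–Fox; HCT-116 at 0.3–0.5 μM, U87-MG at 0.3–3 μM; significance by unpaired Student's t test; one representative experiment.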

[18] = tested on: U-87 MG; assay: Induction of apoptosis in human U87MG cells assessed as late apoptotic cells at 0.3 uM after 24 hrs by Annexin V-PE/7-AAD staining-based FACS analysis (reference value: 1.59%); type: functional, U-87MG ATCC
[19] = tested on: U-87MG ATCC; assay: Antiinvasive activity in human U87MG cells after 30 mins by boyden chamber assay; type: functional, cell-based
[20] = tested on: U-87 MG; assay: Reduction of cell adherence in human U87MG cells at 0.5 uM after 30 mins by toluidine blue staining-based […]; type: functional, U-87MG ATCC; set-up: scale not given: the % may be the effect or the level left; how it was run: as §3
[21] = tested on: HCT-116; assay: Induction of apoptosis in human HCT116 cells assessed as early apoptotic cells at 0.4 uM after 24 hrs by Annexin V-PE/7-AAD staining-based FACS analysis (reference value: 4.68%); type: functional
[22] = Cell cycle arrest in human HCT116 cells assessed as accumulation at S phase at 0.4 uM after 24 hrs by propidium iodide staining-based flow cytometry (reference value: 17.7%); type: functional; conditions: HCT-116; how it was run: as §7
[23] = Antimigratory activity in human U87MG cells at 0.4 uM […] by transwell membrane assay; type: functional, U-87MG ATCC
[24] = tested on: HCT-116; assay: Induction of apoptosis in human HCT116 cells assessed as necrotic cells at 0.4 uM after 24 hrs by Annexin V-PE/7-AAD staining-based FACS analysis (reference value: 0.885%); type: functional
[25] = Cell cycle arrest in human U87MG cells at < 0.3 uM after 24 hrs by propidium iodide staining-based flow cytometry; type: functional; conditions: U-87MG ATCC; how it was run: as §7
[26] = tested on: HCT-116; assay: Induction of apoptosis in human HCT116 cells assessed as late apoptotic cells at 0.4 uM after 24 hrs by Annexin V-PE/7-AAD staining-based FACS analysis (reference value: 1.22%); type: functional
[27] = Cell cycle arrest in human HCT116 cells assessed as accumulation at G2/M phase at 0.4 uM after 24 hrs by propidium iodide staining-based flow cytometry (reference value: 14.6%); type: functional; conditions: HCT-116; how it was run: as §7
[28] = tested on: U-87 MG; assay: Induction of apoptosis in human U87MG cells assessed as viable cells at 0.3 uM after 24 hrs by Annexin V-PE/7-AAD staining-based FACS analysis (reference value: 96.7%); type: functional, U-87MG ATCC; conditions: read-out: Activity
[29] = tested on: HCT-116; assay: Induction of apoptosis in human HCT116 cells assessed as viable cells at 0.4 uM after 24 hrs by Annexin V-PE/7-AAD staining-based FACS analysis (reference value: 93.2%); type: functional; conditions: HCT-116, 24 h, read-out: Activity
[30] = tested on: HCT-116; assay: Induction of apoptosis in human HCT116 cells at < 0.4 uM after 24 hrs by Annexin V-PE/7-AAD staining-based FACS analysis; type: functional, cell-based
[31] = Antiinvasive activity in human U87MG cells after 24 hrs by matrigel assay; type: functional, U-87MG ATCC
How it was run: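 U-87MG pre-exposed 24 h to compound or DMSO in 3% FBS, then 4 × 10^4 cells seeded in upper chamber of impedance-based CIM-16 plate (8 μm pore membrane) coated with Matrigel/collagen; lower chamber 10% FBS; cell index monitored at 37 °C, 5% CO2 for 12 h; slope (1/h) over set interval, DMSO slope set to 100; duplicate wells, repeated twice.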

[32] = tested on: U-87 MG; assay: Induction of apoptosis in human U87MG cells assessed as necrotic cells at 0.3 uM after 24 hrs by Annexin V-PE/7-AAD staining-based FACS analysis (reference value: 1.06%); type: functional, U-87MG ATCC
[33] = Cell cycle arrest in human HCT116 cells at < 0.4 uM after 24 hrs by propidium iodide staining-based flow cytometry; type: functional; conditions: HCT-116; how it was run: as §7
[34] = tested on: U-87MG ATCC; assay: Antimigratory activity in human U87MG cells at 4 uM […] by transwell membrane assay; type: functional, cell-based

Focal adhesion kinase 1, sequence (Q05397 whole entry): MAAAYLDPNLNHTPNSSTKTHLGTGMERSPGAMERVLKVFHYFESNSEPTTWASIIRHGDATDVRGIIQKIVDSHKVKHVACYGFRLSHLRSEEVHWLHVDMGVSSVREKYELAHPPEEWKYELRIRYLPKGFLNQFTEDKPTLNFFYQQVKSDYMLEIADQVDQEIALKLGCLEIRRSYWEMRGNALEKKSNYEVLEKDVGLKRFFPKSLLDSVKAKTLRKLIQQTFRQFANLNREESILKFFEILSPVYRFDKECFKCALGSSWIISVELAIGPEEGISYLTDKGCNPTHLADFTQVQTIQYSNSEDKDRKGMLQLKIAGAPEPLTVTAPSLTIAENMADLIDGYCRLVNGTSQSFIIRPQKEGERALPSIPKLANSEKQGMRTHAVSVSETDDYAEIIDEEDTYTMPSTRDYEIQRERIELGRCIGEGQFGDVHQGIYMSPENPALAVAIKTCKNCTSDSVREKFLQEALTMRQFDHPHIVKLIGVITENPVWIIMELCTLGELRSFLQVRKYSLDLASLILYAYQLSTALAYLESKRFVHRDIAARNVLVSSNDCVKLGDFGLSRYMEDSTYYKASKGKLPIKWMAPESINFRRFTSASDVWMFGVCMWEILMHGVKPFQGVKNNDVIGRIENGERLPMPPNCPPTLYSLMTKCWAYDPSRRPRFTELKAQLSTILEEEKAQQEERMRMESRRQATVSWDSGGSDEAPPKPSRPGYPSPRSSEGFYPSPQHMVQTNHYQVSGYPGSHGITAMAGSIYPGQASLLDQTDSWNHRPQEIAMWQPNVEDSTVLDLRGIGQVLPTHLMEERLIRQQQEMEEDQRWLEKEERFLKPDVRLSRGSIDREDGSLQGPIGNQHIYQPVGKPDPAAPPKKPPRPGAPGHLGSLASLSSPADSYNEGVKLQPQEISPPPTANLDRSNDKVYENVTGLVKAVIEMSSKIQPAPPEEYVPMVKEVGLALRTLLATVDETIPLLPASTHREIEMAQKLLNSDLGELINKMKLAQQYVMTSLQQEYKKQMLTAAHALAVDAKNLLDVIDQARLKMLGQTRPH

CNC(=O)c1ccccc1Nc1nc(Nc2ccc(C#N)cc2)n2ccnc2n1
IC50 [1]: 1120 nM

COC(=O)c1ccccc1Nc1nc(Nc2ccc(N3CCOCC3)cc2OC)nc2nccn12
IC50 [1]: 370 nM

CNC(=O)c1ccccc1Cc1nc(Nc2cc(OC)c(OC)c(OC)c2)nc2nccn12
IC50 [1]: 180 nM

CS(=O)(=O)Nc1ccccc1Nc1nc(Nc2ccc(C#N)cc2)n2ccnc2n1
IC50 [1]: 1730 nM

COC(=O)c1ccccc1Nc1nc(Nc2ccc(N3CCOCC3)cc2OC)n2ccnc2n1
IC50 [1]: 570 nM

CNC(=O)c1ccccc1Nc1nc(Nc2ccc(N3CCOCC3)cc2OC)nc2nccn12
Activity [2]: Dose-dependent effect
IC50 [3]: > 10000 nM
IC50 [1]: 330 nM
IC50 [4]: 270 nM
inhibition [5]: Dose-dependent effect
IC50 [5]: > 10000 nM
Activity [6]: Active
Activity [7]: Dose-dependent effect
IC50 [8]: 340 nM
IC50 [9]: 1400 nM
inhibition [10]: Dose-dependent effect
IC50 [11]: 630 nM
inhibition [12]: Dose-dependent effect
IC50 [13]: 20 nM
inhibition [14]: Dose-dependent effect
IC50 [15]: 2310 nM

C=COC(=O)NCc1ccc(Nc2nc(Nc3ccccc3C(=O)NC)nc3nccn23)cc1
IC50 [1]: 880 nM

CNC(=O)c1ccccc1Nc1nc(Nc2ccc(CN)cc2)nc2nccn12
Activity [2]: Dose-dependent effect
IC50 [3]: 1080 nM
IC50 [1]: 120 nM
Activity [16]: 1.37%
Activity [17]: 24.4%
IC50 [4]: 1270 nM
Activity [18]: 0.755%
Activity [19]: Dose-dependent effect
Activity [20]: 50%
Activity [21]: 4.24%
Activity [22]: 12.8%
Activity [23]: 66.4%
Activity [24]: 3.03%
inhibition [5]: Dose-dependent effect
IC50 [5]: 520 nM
Activity [25]: Active
Activity [7]: Dose-dependent effect
Activity [26]: 4.06%
IC50 [8]: 310 nM
Activity [27]: 61%
viability at 0.3 µM [28]: 96.6%
viability at 0.4 µM [29]: 88.7%
IC50 [9]: 220 nM
inhibition [10]: Dose-dependent effect
Activity [30]: inactive
Activity [31]: 50%
IC50 [11]: 1400 nM
inhibition [12]: Dose-dependent effect
IC50 [13]: 120 nM
inhibition [14]: Dose-dependent effect
Activity [32]: 1.26%
IC50 [15]: 370 nM
Activity [33]: Active

CNC(=O)c1ccccc1Nc1nc(Nc2ccc(N3CCOCC3)cc2OC)n2ccnc2n1
IC50 [1]: 510 nM

COC(=O)c1ccccc1Nc1nc(Nc2cc(OC)c(OC)c(OC)c2)nc2nccn12
IC50 [1]: 280 nM

COc1cc(Nc2nc(Cc3ccccc3NS(C)(=O)=O)nc3nccn23)cc(OC)c1OC
IC50 [1]: 840 nM

COC(=O)c1ccccc1Nc1nc(Nc2ccc(CN)cc2)nc2nccn12
IC50 [1]: 240 nM

COC(=O)c1ccccc1Cc1nc(Nc2cc(OC)c(OC)c(OC)c2)nc2nccn12
IC50 [1]: 370 nM

COC(=O)c1ccccc1Nc1nc(Nc2ccc(CN)cc2)n2ccnc2n1
IC50 [1]: 280 nM

COc1cc(NC2=Nc3nccn3C(Cc3ccccc3NC(C)=O)N2)cc(OC)c1OC (stereo not drawn)
IC50 [1]: 8910 nM

COC(=O)c1cccc(Nc2nc(Nc3cc(OC)c(OC)c(OC)c3)nc3nccn23)c1
IC50 [1]: 870 nM

CNC(=O)c1ccccc1Nc1nc(Nc2cc(OC)c(OC)c(OC)c2)n2ccnc2n1
IC50 [1]: 310 nM

C=COC(=O)NCc1ccc(Nc2nc(Nc3ccccc3C(=O)OC)n3ccnc3n2)cc1
IC50 [1]: 500 nM

C=COC(=O)NCc1ccc(Nc2nc(Nc3ccccc3C(=O)OC)nc3nccn23)cc1
IC50 [1]: 1050 nM

COC(=O)c1ccccc1Nc1nc(Nc2cc(OC)c(OC)c(OC)c2)n2ccnc2n1
IC50 [1]: 570 nM

COC(=O)c1cccc(Nc2nc(Nc3cc(OC)c(OC)c(OC)c3)n3ccnc3n2)c1
IC50 [1]: 1200 nM

CNC(=O)c1ccccc1Nc1nc(Nc2ccc(C#N)cc2)nc2nccn12
IC50 [1]: 710 nM

CS(=O)(=O)Nc1ccccc1Nc1nc(Nc2ccc(C#N)cc2)nc2nccn12
IC50 [1]: 920 nM

CNC(=O)c1ccccc1Nc1nc(Nc2ccc(CN)cc2)n2ccnc2n1
IC50 [1]: 220 nM

CNC(=O)c1ccccc1Nc1nc(Nc2cc(OC)c(OC)c(OC)c2)nc2nccn12
Activity [2]: Dose-dependent effect
IC50 [3]: > 10000 nM
IC50 [1]: 230 nM
IC50 [4]: 350 nM
IC50 [5]: 3900 nM
Activity [7]: Dose-dependent effect
IC50 [8]: 950 nM
Activity [34]: Active
IC50 [9]: 220 nM
IC50 [11]: 990 nM
IC50 [13]: 760 nM
IC50 [15]: 4200 nM

— ChEMBL document CHEMBL3392964, “Design, synthesis, and evaluation of novel imidazo[1,2-a][1,3,5]triazines and their derivatives as focal adhesion kinase inhibitors with antitumor activity” (J Med Chem, 2015)
